For assay [1], the target named is T1, Ectonucleoside triphosphate diphosphohydrolase 1 (Homo sapiens) (UniProt P49961).
T1 sequence (whole entry): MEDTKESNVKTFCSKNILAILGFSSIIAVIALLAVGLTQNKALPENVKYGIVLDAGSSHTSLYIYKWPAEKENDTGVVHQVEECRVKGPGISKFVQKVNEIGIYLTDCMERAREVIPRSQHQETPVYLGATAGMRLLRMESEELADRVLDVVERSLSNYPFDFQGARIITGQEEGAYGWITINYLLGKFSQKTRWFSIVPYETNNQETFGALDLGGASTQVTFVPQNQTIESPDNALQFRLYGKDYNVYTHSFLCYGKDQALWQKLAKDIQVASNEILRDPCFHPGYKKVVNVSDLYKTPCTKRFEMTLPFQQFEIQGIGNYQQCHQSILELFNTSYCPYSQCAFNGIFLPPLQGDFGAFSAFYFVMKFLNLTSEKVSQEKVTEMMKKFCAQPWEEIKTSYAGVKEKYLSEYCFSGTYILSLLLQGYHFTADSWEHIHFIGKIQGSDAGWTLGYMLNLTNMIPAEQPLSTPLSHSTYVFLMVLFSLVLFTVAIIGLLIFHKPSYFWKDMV
Briefly: Inhibition of human NTPDase1 expressed in COS7 cells assessed as amount of inorganic phosphate released using ATP as the substrate at 100 uM after 15 mins by malachite green reagent method. Type of assay: cell-based. As to conditions: COS-7. The procedure, abridged:
(§1)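 Protein extracts of transfected COS-7 cells (ecto-5'-nucleotidase: 100 μM AMP substrate; NTPDases: 100 μM ATP) were preincubated 3 min at 37 °C in Tris-Ringer pH 7.3 with inhibitor at 100 μM final. After 15 min, malachite green stop; Pi read at 630 nm. Activity given as % of substrate-only control. Mean ± SD of three experiments in triplicate.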

Assay [2] concerns the target T2, Ectonucleoside triphosphate diphosphohydrolase 3 (Homo sapiens) (UniProt O75355).
T2 sequence (whole entry): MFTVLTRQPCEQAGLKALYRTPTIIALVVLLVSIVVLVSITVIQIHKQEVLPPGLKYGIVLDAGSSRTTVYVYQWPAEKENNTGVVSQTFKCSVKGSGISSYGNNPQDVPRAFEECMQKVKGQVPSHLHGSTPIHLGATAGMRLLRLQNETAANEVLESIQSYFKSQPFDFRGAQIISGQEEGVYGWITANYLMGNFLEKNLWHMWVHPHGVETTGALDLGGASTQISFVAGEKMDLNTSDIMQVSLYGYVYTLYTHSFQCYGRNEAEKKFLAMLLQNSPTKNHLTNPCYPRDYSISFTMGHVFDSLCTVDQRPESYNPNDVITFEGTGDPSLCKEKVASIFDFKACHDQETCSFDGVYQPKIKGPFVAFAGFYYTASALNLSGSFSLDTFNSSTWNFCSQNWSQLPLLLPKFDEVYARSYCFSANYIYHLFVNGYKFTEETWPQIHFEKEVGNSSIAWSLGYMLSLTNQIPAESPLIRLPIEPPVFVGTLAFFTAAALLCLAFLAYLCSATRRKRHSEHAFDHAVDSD
Description: Activity of human NTPDase3 expressed in COS7 cells assessed as amount of inorganic phosphate released using ATP as the substrate at 100 uM after 15 mins by malachite green reagent method. Type of assay: cell-based. As to conditions: COS-7. In a few lines:
(§2)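 Crude membrane-enriched protein extract of transiently transfected COS-7 cells, preincubated 3 min at 37 °C in Tris-Ringer buffer pH 7.3. Reaction started with 100 μM ATP, or with the analogue alone at 100 μM to test it as substrate. Stopped after 15 min with malachite green reagent; released Pi read at 630 nm. Mean ± SD, n = 3.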

In assay [3] the target is T2, Ectonucleoside triphosphate diphosphohydrolase 3 (Homo sapiens). Description: Inhibition of human NTPDase3 expressed in COS7 cells assessed as amount of inorganic phosphate released using ATP as the substrate at 100 uM after 15 mins by malachite green reagent method. Type of assay: cell-based. Particulars: COS-7. In a few lines:
as §1

For assay [4], the target named is T3, P2Y purinoceptor 11 (Homo sapiens) (UniProt Q96G91).
T3 sequence (whole entry): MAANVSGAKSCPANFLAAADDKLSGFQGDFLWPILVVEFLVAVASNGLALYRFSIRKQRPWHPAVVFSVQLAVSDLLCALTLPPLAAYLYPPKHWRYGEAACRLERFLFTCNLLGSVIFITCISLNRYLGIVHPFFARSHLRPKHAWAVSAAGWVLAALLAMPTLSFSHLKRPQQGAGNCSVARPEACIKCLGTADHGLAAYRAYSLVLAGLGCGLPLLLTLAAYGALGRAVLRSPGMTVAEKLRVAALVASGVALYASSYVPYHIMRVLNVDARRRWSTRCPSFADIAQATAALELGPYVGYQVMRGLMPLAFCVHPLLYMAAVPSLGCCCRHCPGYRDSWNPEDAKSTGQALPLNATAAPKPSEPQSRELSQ
Briefly: Agonist activity at GFP tagged-human P2Y11 receptor expressed in human 1321N1 cells assessed as elevation in calcium level at 50 uM after 30 mins by fluorescence spectrophotometric analysis. Type of assay: functional, cell-based.

The target of assay [5] is T4, P2Y purinoceptor 11 (Homo sapiens, UniProt Q96G91).
T4 sequence (Q96G91 whole entry): T3 sequence (whole entry)
Briefly: Agonist activity at GFP tagged-human P2Y11 receptor expressed in human 1321N1 cells assessed as elevation in calcium level after 30 mins by fluorescence spectrophotometric analysis. Type of assay: functional, cell-based.

For assay [6], the target named is T5, Ectonucleoside triphosphate diphosphohydrolase 2 (Homo sapiens) (UniProt Q9Y5L3).
T5 sequence (whole entry): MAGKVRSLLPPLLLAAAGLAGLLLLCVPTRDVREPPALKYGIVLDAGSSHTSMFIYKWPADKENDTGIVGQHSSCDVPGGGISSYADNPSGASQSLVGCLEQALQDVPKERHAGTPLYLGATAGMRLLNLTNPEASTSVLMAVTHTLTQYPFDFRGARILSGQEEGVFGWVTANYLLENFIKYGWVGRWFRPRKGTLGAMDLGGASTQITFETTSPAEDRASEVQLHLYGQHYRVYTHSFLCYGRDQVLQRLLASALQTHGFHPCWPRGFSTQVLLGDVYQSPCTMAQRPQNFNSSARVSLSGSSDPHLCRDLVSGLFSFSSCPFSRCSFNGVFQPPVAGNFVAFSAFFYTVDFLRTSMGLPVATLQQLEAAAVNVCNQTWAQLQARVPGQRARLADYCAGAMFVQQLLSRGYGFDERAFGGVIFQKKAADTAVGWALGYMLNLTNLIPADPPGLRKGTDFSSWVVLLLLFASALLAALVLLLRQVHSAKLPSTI
Briefly: Activity of human NTPDase2 expressed in COS7 cells assessed as amount of inorganic phosphate released using ATP as the substrate at 100 uM after 15 mins by malachite green reagent method. Type of assay: cell-based. Particulars: COS-7. The procedure, abridged:
as §2

Active and inactive are the calls of the source. The calls are words filed in the database; no cut-off is given here.

Turning to `Nc1ncnc2c1ncn2[C@H]1C[C@H](O)[C@@H](COP(=O)(O)CP(=O)(O)OP(=O)(O)CP(=O)(O)OC[C@H]2O[C@@H](n3cnc4c(N)ncnc43)C[C@@H]2O)O1`, the inhibition entry in assay [1] was “inactive”. The Activity in assay [2] is 1.8%. Moreover, the inhibition in assay [3] turned out to be 10%. In assay [4], the result was inactive.
With `BP(=O)(OP(=O)(O)CP(=O)(O)OC[C@H]1O[C@@H](n2cnc3c(N)ncnc32)[C@H](O)[C@@H]1O)OP(=O)(O)CP(=O)(O)OC[C@H]1O[C@@H](n2cnc3c(N)ncnc32)[C@H](O)[C@@H]1O`, in assay [1], the inhibition entry is “inactive”. Also, in assay [5], the EC50 amounted to 13 µM. For the same compound, the inhibition in assay [3] is 10%.
In the case of `BP(=O)(OP(=O)(O)CP(=O)(O)OC[C@H]1O[C@@H](n2cnc3c(N)ncnc32)C[C@@H]1O)OP(=O)(O)CP(=O)(O)OC[C@H]1O[C@@H](n2cnc3c(N)ncnc32)C[C@@H]1O`, in assay [1], the inhibition entry is “inactive”. In addition, the Activity in assay [6] amounted to 0.2%. The inhibition in assay [3] is 10%. Further, the result in assay [4] was inactive.
As to `Nc1ncnc2c1ncn2[C@@H]1O[C@H](COP(=O)(O)CP(=O)(O)OP(=O)(O)CP(=O)(O)OC[C@H]2O[C@@H](n3cnc4c(N)ncnc43)[C@H](O)[C@@H]2O)[C@@H](O)[C@H]1O`, the inhibition entry in assay [1] is “inactive”. Further, the Activity was 0.1% in assay [6] and 5.3% in assay [2]. Besides, the EC50 in assay [5] is at least 40 µM. Besides, the inhibition in assay [3] amounted to 10%.
